# Experimental data from ChEMBL document CHEMBL1122659, “Synthesis of some phosphonates with antiherpetic activity” (1984).
# Activity calls are given as the source filed them. The rule behind the calls is not given here.
# Key:
# [1] = In vitro ability to inhibit the herpes HSV-2 virus; type: functional, herpes simplex virus; settings: Oryctolagus cuniculus
# [2] = organism: Mus musculus; assay: Average survival rate of mice infected intravaginally with herpes simplex virus type 2 at daily dosage of 5%(treatment initiated 4-h postinfection and continued for 7 days); type: functional
# In short: (§1)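 Mice infected intravaginally with HSV-2. Test agent suspended in gum tragacanth and applied intravaginally. Survival recorded.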
# [3] = organism: Mus musculus; assay: Percent survival rate of mice infected intravaginally with herpes simplex virus type 2 at daily dosage of 5%(treatment initiated 4-h postinfection and continued for 7 days); type: functional; in short: as §1
# [4] = organism: Mus musculus; assay: Percent survival rate of mice infected intravaginally with herpes simplex virus type 2 at daily dosage of 10%(treatment initiated 4-h postinfection and continued for 7 days); type: functional; in short: as §1
# [5] = organism: Mus musculus; assay: Average survival rate of mice infected intravaginally with herpes simplex virus type 2 with placebo (treatment initiated 4-h postinfection and continued for 7 days)
# [6] = organism: Mus musculus; assay: Average survival rate of mice infected intravaginally with herpes simplex virus type 2 at daily dosage of 10%(treatment initiated 4-h postinfection and continued for 7 days); type: functional; in short: as §1
# [7] = organism: Mus musculus; assay: Percent survival rate of mice infected intravaginally with herpes simplex virus type 2 at daily dosage of 2.5%(treatment initiated 4-h postinfection and continued for 7 days); type: functional; in short: as §1
# [8] = organism: Oryctolagus cuniculus; assay: In vitro ability to inhibit the herpes HSV-2 virus; Inactive; type: functional, organism-based; settings: herpes simplex virus
Structure (SMILES),MIC [1] [µg/mL],other results
CCOC(=O)c1ccc(OCCCCCCP(=O)(OCC)OCC)cc1,6,–
CCOP(=O)(CCCCCCOc1c(Cl)cccc1Cl)OCC,12,–
CCCOP(=O)(CCCCCCOc1ccc(OC)cc1Cl)OCCC,6,–
CCOP(=O)(OCC)C(CCCCOc1ccc(OC)cc1Cl)C(C)=O (stereo not drawn),12,–
CCOP(=O)(OCC)C(CCCCCOc1ccc(OC)cc1Cl)C(C)=O (stereo not drawn),6,–
CCOP(=O)(OCC)C(CCCCCCOc1ccc(OC)cc1Cl)C(C)=O (stereo not drawn),6,–
CCOP(=O)(OCC)C(CCCCCCCCOc1ccc(OC)cc1Cl)C(C)=O (stereo not drawn),6,–
CCOC(=O)C(CCCCCCOc1ccc(OC)cc1Cl)P(=O)(OCC)OCC (stereo not drawn),3,Average survival [2]: >7.3 days; Survival [3]: 10%; Survival [4]: 20%; Average survival [5]: >8.1 days; Average survival [6]: >8.7 days; Survival [7]: 10%
CCOP(=O)(OCC)C(CCCCc1ccc(OC)cc1)C(C)=O (stereo not drawn),25,–
CCOP(=O)(OCC)C(CCCCCCCOc1ccc(OC)cc1Cl)C(C)=O (stereo not drawn),6,–
CCOP(=O)(CCCCCCCCOc1ccc(OC)cc1Cl)OCC,–,MIC [8]: inactive
CCOP(=O)(CCCCCCCOc1ccc(OC)cc1Cl)OCC,–,MIC [8]: inactive
